ChEMBL document CHEMBL1139110, “Structure-activity relationships of some taxoids as multidrug resistance modulator” (Bioorg Med Chem Lett, 2007)
Converted amounts (≈) assume the structure as drawn.

What was measured:
[1] = Effect on calcein accumulation in multidrug-resistant human 2780AD cells at 0.25 ug/ml relative to control; assay type: functional, A2780 ADR
In short: (§1)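 Multidrug-resistant human ovarian cancer 2780AD cells were exposed to test compounds at […], with verapamil as the positive control. Calcein accumulated in the cells was measured relative to a control experiment. Values are the mean of triplicate determinations.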

[2] = Effect on calcein accumulation in multidrug-resistant human 2780AD cells at 2.5 ug/ml relative to control; assay type: functional, A2780 ADR; in short: as §1
[3] = Effect on calcein accumulation in multidrug-resistant human 2780AD cells at 25 ug/ml relative to control; assay type: functional, A2780 ADR; in short: as §1
[4] = Cytotoxicity againt human WI38 cells; assay type: cell-based; details: WI-38
In short: (§2)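 IC50 was determined against WI-38, VA-13 and HepG2 cells and is given as the mean of duplicate determinations.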

[5] = system: WI-38 VA13; assay: Cytotoxicity againt human VA13 cells; assay type: functional, cell-based; in short: as §2
[6] = system: HepG2; assay: Cytotoxicity againt human HepG2 cells; assay type: functional, cell-based; in short: as §2
[7] = Cytotoxicity againt multidrug-resistant human 2780AD cells; assay type: functional, cell-based; details: A2780 ADR
In short: (§3)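 Each drug was tested alone or with a modulator added at final […]; verapamil was the reference modulator. Values are the mean of triplicate determinations.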

[8] = system: A2780; assay: Cytotoxicity againt human A2780 cells; assay type: functional, cell-based; in short: as §3

Structure (SMILES)	Activity [1]	Activity [2]	Activity [3]	IC50 [4]	IC50 [5]	IC50 [6]	IC50 [7]	IC50 [8]
CC(=O)O[C@@H]1[C@@H]2CC(=O)C(C)=C([C@@H](OC(C)=O)[C@H](OC(C)=O)[C@]3(C)CC[C@H](O)[C@@](O)(CO)[C@@H]13)C2(C)C	79%	94%	88%	85.3 µg/mL (≈ 167 µM)	9.73 µg/mL (≈ 19.1 µM)	> 100 µg/mL		
CC(=O)OC[C@]1(O)[C@@H](O)CC[C@@]2(C)[C@@H](OC(C)=O)[C@H](OC(C)=O)C3=C(C)C(=O)C[C@@H]([C@@H](O)[C@@H]21)C3(C)C	88%	97%	126%	> 100 µg/mL	8.47 µg/mL (≈ 16.6 µM)	> 100 µg/mL		
CC1=C2[C@@H](O)[C@H](O)[C@]3(C)CC[C@H]4OC[C@@]4(O)[C@H]3[C@H](OC(=O)c3ccccc3)[C@H](CC1=O)C2(C)C	105%	110%	106%	> 100 µg/mL	> 100 µg/mL	67.7 µg/mL (≈ 144 µM)		
CC(=O)O[C@@H]1[C@@H]2C[C@H](O)C(C)=C([C@@H](OC(C)=O)[C@H](OC(C)=O)[C@]3(C)CC[C@H]4OC[C@@]4(O)[C@@H]13)C2(C)C	94%	95%	95%	8.39 µg/mL (≈ 17 µM)	81.5 µg/mL (≈ 165 µM)	> 100 µg/mL		
CC(=O)O[C@H]1C(=O)[C@]2(C)CC[C@H]3OC[C@@]3(O)[C@H]2[C@H](OC(=O)c2ccccc2)[C@@H]2C[C@H](O)C(C)=C1C2(C)C	96%	129%	163%	54.2 µg/mL (≈ 106 µM)	77 µg/mL (≈ 150 µM)	69.9 µg/mL (≈ 136 µM)		
CC(=O)O[C@H]1[C@H](O)C2=C(C)C(=O)C[C@@H]([C@@H](OC(=O)c3ccccc3)[C@H]3[C@@]1(C)CC[C@H]1OC[C@]13O)C2(C)C	115%	118%	134%	0.67 µg/mL (≈ 1.31 µM)	67 µg/mL (≈ 131 µM)	43.2 µg/mL (≈ 84.3 µM)		
CC(=O)O[C@@H]1[C@@H]2C[C@@H](O)C(C)=C([C@@H](OC(C)=O)[C@H](OC(C)=O)[C@]3(C)CC[C@H]4OC[C@@]4(O)[C@@H]13)C2(C)C	82%	95%	96%	76.2 µg/mL (≈ 154 µM)	> 100 µg/mL	> 100 µg/mL		
CC(=O)O[C@H]1C(=O)[C@]2(C)CC[C@H]3OC[C@@]3(O)[C@H]2[C@H](OC(=O)c2ccccc2)[C@@H]2CC(=O)C(C)=C1C2(C)C	101%	120%	137%	7.38 µg/mL (≈ 14.5 µM)	7.93 µg/mL (≈ 15.5 µM)	30.1 µg/mL (≈ 59 µM)		
CC(=O)O[C@@H]1C2=C(C)C(=O)C[C@@H]([C@@H](OC(=O)c3ccccc3)[C@H]3[C@@](C)(CC[C@H]4OC[C@]43O)[C@H]1OC(C)=O)C2(C)C	97%	119%	135%	0.82 µg/mL (≈ 1.48 µM)	51.9 µg/mL (≈ 93.6 µM)	7.32 µg/mL (≈ 13.2 µM)		
CC(=O)OC[C@]1(O)[C@@H](O)CC[C@@]2(C)[C@@H](OC(C)=O)[C@H](OC(C)=O)C3=C(C)C(=O)C[C@@H]([C@@H](OC(=O)/C=C/c4ccccc4)[C@@H]21)C3(C)C	88%	116%	145%	68.1 µg/mL (≈ 106 µM)	82.3 µg/mL (≈ 128 µM)	2.14 µg/mL (≈ 3.34 µM)		
CC(=O)O[C@H]1C(=O)[C@]2(C)CC[C@H](O)[C@@](O)(CO)[C@H]2[C@H](OC(=O)c2ccccc2)[C@@H]2CC(=O)C(C)=C1C2(C)C	88%	114%	112%	57.4 µg/mL (≈ 109 µM)	59.6 µg/mL (≈ 113 µM)	33.4 µg/mL (≈ 63.2 µM)		
CC(=O)O[C@@H]1C2=C(C)C(=O)C[C@@H]([C@@H](OC(=O)c3ccccc3)[C@H]3[C@@](C)(CC[C@H]4OC[C@]43O)[C@H]1O)C2(C)C	99%	102%	140%	42.3 µg/mL (≈ 82.5 µM)	> 100 µg/mL	77.7 µg/mL (≈ 152 µM)		
CC(=O)O[C@@]12CO[C@@H]1C[C@H](O)[C@@]1(C)C(=O)[C@H](O)C3=C(C)[C@@H](O)C[C@@](O)([C@@H](OC(=O)c4ccccc4)[C@H]21)C3(C)C	95%	90%	93%					
CC(=O)O[C@@H]1[C@@H]2CC(=O)C(C)=C([C@@H](OC(C)=O)[C@H](OC(C)=O)[C@]3(C)CC[C@H]4OC[C@@]4(O)[C@@H]13)C2(C)C	115%	120%	123%	77 µg/mL (≈ 156 µM)	> 100 µg/mL	> 100 µg/mL		
COc1ccc(CCN(C)CCCC(C#N)(c2ccc(OC)c(OC)c2)C(C)C)cc1OC (stereo unspecified)	99%	103%	140%					
CC(=O)O[C@H]1C(=O)[C@@]2(C)[C@H]([C@H](OC(=O)c3ccccc3)[C@]3(O)C[C@H](O)C(C)=C1C3(C)C)[C@]1(OC(C)=O)CO[C@@H]1C[C@@H]2O [BACCATIN III]	93%	84%	81%	16.1 µg/mL (≈ 27.4 µM)	0.84 µg/mL (≈ 1.43 µM)	9.91 µg/mL (≈ 16.9 µM)		
COc1cccc2c1C(=O)c1c(O)c3c(c(O)c1C2=O)C[C@@](O)(C(=O)CO)C[C@@H]3O[C@H]1C[C@H](N)[C@H](O)[C@H](C)O1 [DOXORUBICIN]							909 nM	13 nM
CC(=O)O[C@H]1C(=O)[C@@]2(C)[C@H]([C@H](OC(=O)c3ccccc3)[C@]3(O)C[C@H](OC(=O)[C@H](O)[C@@H](NC(=O)c4ccccc4)c4ccccc4)C(C)=C1C3(C)C)[C@]1(OC(C)=O)CO[C@@H]1C[C@@H]2O [PACLITAXEL]							535 nM	0.7 nM
CC[C@]1(O)C[C@H]2CN(CCc3c([nH]c4ccccc34)[C@@](C(=O)OC)(c3cc4c(cc3OC)N(C=O)[C@H]3[C@@](O)(C(=O)OC)[C@H](OC(C)=O)[C@]5(CC)C=CCN6CC[C@]43[C@@H]65)C2)C1 [VINCRISTINE]							895 nM	0.9 nM
